21 molecules from ChEMBL document CHEMBL1811833, “Phenylimino-10H-anthracen-9-ones as novel antimicrotubule agents-synthesis, antiproliferative activity and inhibition of tubulin polymerization” (Bioorg Med Chem, 2011) can be followed below.

One test relates to K562. The experiment in a line: Antiproliferative activity against human K562 cells after 48 hrs by hemocytometer. The test is classed as functional, cell-based. The conditions noted are these: K562, 48 h. The essentials:
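K562 human erythroid leukemia cells were treated with drug for 48 h, and the cells were then counted directly with a hemocytometer. IC50 is the concentration giving 50% inhibition of cell growth. Values are means of at least three independent determinations.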

For test [1], the target named is T1, Tubulin (Sus scrofa, UniProt P02554+P02550). The experiment in a line: Inhibition of pig brain tubulin polymerization after 30 mins by turbidimetry analysis.
Test [2] is described as follows: Cytotoxicity against ponasterone A-induced human RKOp27 cells with ectopic inducible expression of CDK inhibitor-kip1 after 48 hrs by XTT assay. The conditions noted are these: RKOp27, 48 h. The test is classed as functional, cell-based. The essentials:
(§1)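 Cells were exposed to test compound for 48 h and growth was read by XTT proliferation assay. Experiments were run in at least two replicates (n = 2). IC50 was calculated from dose–response curves by nonlinear regression.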
In general terms: Formazan colour is commonly taken as a measure of viable cells.

Test [3] can be described thus: Cytotoxicity against human KB/HeLa cells after 48 hrs by XTT assay. The test is classed as functional, cell-based. The gist of the method:
as §1

Test [4] in a line: Cytotoxicity against non induced human RKOp27 cells after 48 hrs by XTT assay. The conditions noted are these: RKOp27, 48 h. The test is classed as functional, cell-based. The essentials:
as §1

The nature of test [5]: Antiproliferative activity against rat multiple drug-resistant LT12 cells after 48 hrs by XTT assay. The test is classed as functional, cell-based. The following applies: LT12, 48 h. The gist of the method:
as §1

For test [6], the system named is L1210. Kind of test: Antiproliferative activity against mouse VCR-resistant L1210 cells after 48 hrs by XTT assay. The test is classed as functional, cell-based. The conditions noted are these: L1210, 48 h. The gist of the method: as §1
Test [7] concerns P388. Kind of test: Antiproliferative activity against ADR-resistant mouse P388 cells after 48 hrs by XTT assay. In kind it is functional, cell-based. The conditions noted are these: P388, 48 h. The gist of the method: as §1
The nature of test [8]: Cell cycle arrest in human KB/HeLa cells assessed as accumulation of cells at G2/M phase after 24 hrs by flow cytometry. In kind it is functional, cell-based. The gist of the method:
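Sub-confluent KB/HeLa cells were exposed to a range of compound concentrations for 24 h. The cells were then permeabilized and stained with propidium iodide, and DNA content was measured by flow cytometry. The percentage of cells in G2/M was plotted against concentration, and EC50 is the concentration giving 50% of cells arrested in G2/M. At least two replicates were run, with nonlinear regression fitting.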

In the next test the test system is SK-OV-3. Kind of test: Cytotoxicity against human SKOV3 cells after 48 hrs by XTT assay. In kind it is functional, cell-based. The following applies: SK-OV-3, 48 h. The essentials:
as §1

The next test concerns NCI-H460. The experiment in a line: Cytotoxicity against human NCI-H460 cells after 48 hrs by XTT assay. The following applies: NCI-H460, 48 h. In kind it is functional, cell-based. The gist of the method:
as §1

Another test concerns SF-268. The experiment in a line: Cytotoxicity against human SF268 cells after 48 hrs by XTT assay. The test is classed as functional, cell-based. The conditions noted are these: SF-268, 48 h. The essentials:
as §1

Test [9] in a line: Antiproliferative activity against rat LT12 cells after 48 hrs by XTT assay. The following applies: LT12, 48 h. In kind it is functional, cell-based.
For test [10], the system named is L1210. Kind of test: Antiproliferative activity against mouse L1210 cells after 48 hrs by XTT assay. The following applies: L1210, 48 h. In kind it is functional, cell-based. The gist of the method: as §1
The test system of test [11] is P388. Kind of test: Antiproliferative activity against mouse P388 cells after 48 hrs by XTT proliferation assay. The test is classed as functional, cell-based. The conditions noted are these: P388, 48 h. The essentials:
as §1

Test [12] deals with T1, Tubulin. Kind of test: Displacement of [3H]colchicine from biotinylated pig brain tubulin after 2 hrs by competitive scintillation proximity assay. In general terms: In a radioligand displacement assay an active substance lowers the binding of a labelled ligand.
For a further test, the target named is Tubulin (Sus scrofa) (UniProt P02554+P02550). The experiment in a line: Displacement of [3H]paclitaxel from biotinylated pig brain tubulin after 2 hrs by competitive scintillation proximity assay.

pEC50, pIC50: −log10 of the molar value. Calls of active or inactive are those of the source. The calls are words filed in the database; no cut-off is given here.

The term pIC50 denotes the IC50 on a negative log10 scale, so that one unit is a factor of ten. By IC50 is commonly meant the concentration that gives 50% inhibition. A low value points to higher potency. Consider `COc1ccc(NN=C2c3ccccc3C(=O)c3ccccc32)cc1`, for which the pIC50 in the test with K562 is 5.08. Also, the IC50 against Tubulin [1] is more than 10000 nM.
On to `O=C1c2ccccc2C(=NNc2ccccc2)c2ccccc21`, for which, at Tubulin [1], the IC50 was more than 10000 nM.
A word on the pEC50: it is the EC50 on a negative log10 scale, so that one unit is a factor of ten. Turning to `CC(=O)O[C@H]1C(=O)[C@@]2(C)[C@H]([C@H](OC(=O)c3ccccc3)[C@]3(O)C[C@H](OC(=O)[C@H](O)[C@@H](NC(=O)c4ccccc4)c4ccccc4)C(C)=C1C3(C)C)[C@]1(OC(C)=O)CO[C@@H]1C[C@@H]2O` [PACLITAXEL], the negative logarithm of the IC50 (pIC50) was less than 5.52 in test [2]; 8.00 in [3]; 8.00 in test [4]; 6.40 in test [5]; less than 5.30 in the test with L1210 [6]; less than 5.30 with P388 [7]. Also, the pEC50 in test [8] is 7.31.
With `COc1ccc(N=C2c3cccc(Cl)c3C(=O)c3c(Cl)cccc32)cc1O`, the pIC50 was less than 5.05 in test [2]; 6.82 in test [3]; 7.00 with SK-OV-3; 6.96 with K562; 6.80 in test [4]; 6.74 in the test with NCI-H460. Moreover, the negative-log IC50 (pIC50) is 6.82 in the test with SF-268; 6.51 in test [9]; 6.80 in test [5]; 6.72 with L1210 [10]; 6.72 in the test on L1210 [6]; 6.64 with P388 [11]. The molecule also gave a pIC50 in the test on P388 [7] of 6.52. For the same molecule, the pEC50 in test [8] is 6.92. Besides, the values for the IC50 against Tubulin [1] and at Tubulin [12] were 1110 nM and 2600 nM, respectively. In addition, on Tubulin (Sus scrofa), the result was inactive.
`COc1cc2c(c(OC)c1OC)-c1ccc(OC)c(=O)cc1[C@@H](NC(C)=O)CC2` [COLCHICINE]: the negative-log IC50 (pIC50) in test [2] is less than 5.00; in test [3], 7.52; in [4], 7.70. Besides, in [8], the pEC50 is 7.85.
Molecule `COc1cccc(NN=C2c3ccccc3C(=O)c3ccccc32)c1` showed a negative-log IC50 (pIC50) in the test on K562 of 5.05. At Tubulin [1], this molecule had a half-maximal inhibitory concentration (IC50) of more than 10000 nM.
The matching figures for `COc1ccc(N=C2c3ccccc3C(=O)c3ccccc32)cc1OC`: 5.03 and 3600 nM.
For `COc1ccc(OC)c(NN=C2c3ccccc3C(=O)c3ccccc32)c1`, in that order: less than 4.10 and more than 10000 nM.
The molecule `COc1ccc(N=C2c3cccc(Cl)c3C(=O)c3c(Cl)cccc32)cc1` gave a pIC50 with K562 of 6.28.
On to `COc1ccc(N=C2c3ccccc3C(=O)c3ccccc32)cc1O`, for which the pIC50 in test [2] is less than 5.05; in [3], 6.66; in the test on SK-OV-3, 6.80; in the test with K562 it was 6.89; in [4] it was 6.77; in the test on NCI-H460 it was 6.68. For the same molecule, the pIC50 in the test with SF-268 is 6.47; in test [9], 6.74; in test [5], 6.85; with L1210 [10] it was 6.54; with L1210 [6], 6.66; in the test on P388 [11], 6.64. Also, the pIC50 in the test on P388 [7] is 6.64. The pEC50 in [8] was 6.44. The IC50 on Tubulin [1] came out at 440 nM; at Tubulin [12] it was 1100 nM. The outcome on Tubulin (Sus scrofa) was inactive.
Turning to `O=C1c2ccccc2C(=Nc2ccc3c(c2)OCO3)c2ccccc21`, in the test with K562, the pIC50 is 5.57.
`COc1ccc(N=C2c3ccccc3C(=O)c3ccccc32)cc1`: in the test on K562, the pIC50 was 6.17. In addition, the IC50 on Tubulin [1] is 1900 nM.
As to `COc1ccc(OC)c(N=C2c3ccccc3C(=O)c3ccccc32)c1`, the negative logarithm of the IC50 (pIC50) in the test on K562 is 6.06.
`COC(=O)Nc1nc2cc(C(=O)c3cccs3)ccc2[nH]1` [NOCODAZOLE]: the pIC50 in test [2] was less than 5.00; in test [3], 6.85; in [4], 6.96; in test [9], 7.40; in [5], 7.15. The pEC50 in [8] was 7.04.
With `CC[C@]1(O)C[C@H]2CN(CCc3c([nH]c4ccccc34)[C@@](C(=O)OC)(c3cc4c(cc3OC)N(C=O)[C@H]3[C@@](O)(C(=O)OC)[C@H](OC(C)=O)[C@]5(CC)C=CCN6CC[C@]43[C@@H]65)C2)C1` [VINCRISTINE], the pEC50 in [8] is 8.62.
Take `CC[C@]1(O)C[C@@H]2CN(CCc3c([nH]c4ccccc34)[C@@](C(=O)OC)(c3cc4c(cc3OC)N(C)[C@H]3[C@@](O)(C(N)=O)[C@H](O)[C@]5(CC)C=CCN6CC[C@]43[C@@H]65)C2)C1` [VINDESINE]: the pIC50 is 9.00 in [9], 6.59 in test [5] and less than 5.30 in the test on L1210 [6].
Molecule `COc1cc(NN=C2c3ccccc3C(=O)c3ccccc32)cc(OC)c1OC` gave a pIC50 in the test on K562 of 5.56. For the same molecule, the 50% inhibitory concentration (IC50) against Tubulin [1] is more than 10000 nM.
For `COc1cc(N=C2c3ccccc3C(=O)c3ccccc32)cc(OC)c1OC`, in that order: less than 4.52 and more than 10000 nM.
The matching figures for `COc1ccc(N=C2c3ccccc3C(=O)c3ccccc32)c(OC)c1`: 5.47 and 1600 nM.
Regarding `O=C1c2ccccc2C(=Nc2ccccc2)c2ccccc21`, in the test with K562, the pIC50 is 5.17. The IC50 at Tubulin [1] came to 1450 nM.
For `COc1cc(N=C2c3ccccc3C(=O)c3ccccc32)cc(OC)c1`, in that order: 6.14 and 1600 nM.
